# Activity calls are given as the source filed them. No cut-off for these calls is given here.
# Key:
# [1] = […] of Fe-dependent reactive oxygen species formation after 90 mins by H2DCF-DA-based fluorescence assay; assay type: physicochemical; settings: 1.5 h
# Summary of the method: (§1)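 H2DCF (20 µM) oxidation to DCF driven by 10 µM FeCl3, 10 µM NTA, 1 mM H2O2 and 1 mM ascorbate in PBS pH 7.4. Compound tested over a concentration range alongside trolox. Control wells hold Fe, NTA, H2O2 and ascorbate only. DCF read at ex 485/em 535 nm.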
# ARPE-19 [2] = assay: Cytoprotective activity in human ARPE19 cells assessed as reduction of UVA radiation-mediated cell death at 5 to 100 uM preincubated for 2 hrs followed by 40 mins UVA irradiation measured after 5 hrs by LDH release assay; assay type: functional, cell-based
# Summary of the method: (§2)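 ARPE-19 retinal pigment epithelial cells pre-treated 2 h with compound (5–100 µM range tested), then exposed to UVA for 40 min at 600 kJ/m2. Cell death read 5 h after irradiation; triplicate wells per treatment, normalized to cells treated with 2% Triton X-100.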
# [3] = Cytotoxicity against human ARPE19 cells assessed as cell viability up to 100 uM after 24 hrs by Cell Titer Blue assay; assay type: cell-based; settings: arpe-19, 24 h
# Summary of the method: (§3)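 ARPE-19 cells incubated with compound for 24 h or extended to 72 h, doses up to 100 µM, then assessed for cytotoxicity.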
# [4] = Photoconversion of the compound in PBS buffer assessed as time required to show HAPI peak at 50 uM irradiated with UVA for 75 secs by LC-MS analysis; assay type: physicochemical; settings: 75 s
# Summary of the method: (§4)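 Prochelator solutions analysed by LC-MS before and after UVA irradiation. New peaks identified by matching elution times and mass spectra to authentic umbelliferone and HAPI.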
# [5] = Photoconversion of the compound in PBS buffer assessed as time required to show umbelliferone peak at 50 uM irradiated with UVA for 75 secs by LC-MS analysis; assay type: physicochemical; settings: 75 s; summary of the method: as §4
# [6] = Metal chelating activity assessed as formation of compound-Fe3+ complex by measuring free calcein level at 10 uM irradiated with UVA for 15 secs measured after 1 hr by fluorescence-based microplate assay; assay type: physicochemical
# Summary of the method: (§5)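 Calcein competition in PBS: 2 µM calcein with 2 µM (NH4)2Fe(SO4)2, forming Fe3+(calcein) in situ. Compound added at 10 µM, with or without 15 s photolysis in a photoreactor (λmax 350 nm). Calcein emission recorded 1 h after photolysis; triplicate, SD.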
# [7] = Metal chelating activity assessed as formation of compound-Fe3+ complex by measuring free calcein level at 10 uM after 1 hr by fluorescence-based microplate assay in absence of UVA irradiation; assay type: physicochemical; summary of the method: as §5
# [8] = Inhibition of Fe-dependent reactive oxygen species formation at 10 to 100 uM after 1 hr by H2DCF-DA-based fluorescence assay in absence of UVA irradiation; assay type: functional
# Summary of the method: (§6)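 H2DCF (20 µM) in PBS pH 7.4 with 10 µM FeCl3, 10 µM NTA, 1 mM ascorbic acid and 1 mM H2O2. Wells dosed with chelator or prochelator, the latter either irradiated (+) or not irradiated (−) with UVA. DCF fluorescence read at ex 485/em 535 nm. Background from wells with only H2DCF and buffer subtracted.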
# [9] = Inhibition of Fe-dependent reactive oxygen species formation at 200 uM after 1 hr by H2DCF-DA-based fluorescence assay in absence of UVA irradiation; assay type: functional; summary of the method: as §6
# [10] = Inhibition of Fe-dependent reactive oxygen species formation at 10 to 200 uM irradiated with UVA for 15 secs measured after 1 hr by H2DCF-DA-based fluorescence assay; assay type: functional; summary of the method: as §6
# ARPE-19 [11] = assay: Cytoprotective activity in human ARPE19 cells assessed as reduction of UVA radiation-mediated cell death at < 50 uM preincubated for 2 hrs followed by 40 mins UVA irradiation measured after 5 hrs by LDH release assay; assay type: functional, cell-based; summary of the method: as §2
# ARPE-19 [12] = assay: Cytoprotective activity in human ARPE19 cells assessed as reduction of UVA radiation-mediated cell death at 75 to 100 uM preincubated for 2 hrs followed by 40 mins UVA irradiation measured after 5 hrs by LDH release assay; assay type: functional, cell-based; summary of the method: as §2
# [13] = Cytotoxicity against human ARPE19 cells assessed as cell viability at 75 to 100 uM after 72 hrs by Cell Titer Blue assay; assay type: cell-based; settings: arpe-19, 72 h; summary of the method: as §3
# [14] = Cytotoxicity against human ARPE19 cells assessed as cell viability at <25 uM after 72 hrs by Cell Titer Blue assay; assay type: cell-based; settings: arpe-19, 72 h; summary of the method: as §3
# [15] = Inhibition of Fe-dependent reactive oxygen species formation after 1 hr by H2DCF-DA-based fluorescence assay; assay type: functional; summary of the method: as §6
# [16] = Inhibition of Fe-dependent reactive oxygen species formation at 10 to 5000 uM after 90 mins by H2DCF-DA-based fluorescence assay; assay type: functional; summary of the method: as §1
Activity [1],Time [4],Time [5],Activity [6],Activity [7],SMILES,Activity (ARPE-19 [2]),Activity [3],inhibition [8],inhibition [9],inhibition [10],Activity (ARPE-19 [11]),Activity (ARPE-19 [12]),Activity [13],Activity [14],inhibition [15],inhibition [16]
Dose-dependent effect,,,,,O=c1ccc2ccc(O)cc2o1 [UMBELLIFERONE],inactive,Non-toxic,,,,,,,,,
,11.7 min,8.3 min,Active,Not Active,C/C(=N\NC(=O)c1ccncc1)c1ccccc1OC(=O)/C=C/c1ccc(O)cc1O,,Non-toxic,inactive,Active,Active,Active,inactive,Toxic,Non-toxic,,
,,,Active,Active,C/C(=N\NC(=O)c1ccncc1)c1ccccc1O,Active,Non-toxic,,,,,,Toxic,Non-toxic,Dose-dependent effect,
,,,,,Cc1c(C)c2c(c(C)c1O)CCC(C)(C(=O)O)O2 (stereo not drawn),,,,,,,,,,,Active

# Source: ChEMBL document CHEMBL3627708, “A multifunctional, light-activated prochelator inhibits UVA-induced oxidative stress” (Bioorg Med Chem Lett, 2015)
